Source: PubChem (several laboratories)
Shown are actives, neighbours in structure and some others; about 2.6% of the full set was active somewhere.
SMARCA2 activ: activators of SMARCA2 function | activation, % at 9.1 µM | MG213 cells, MMTV-luciferase reporter, dexamethasone, overnight | 370,000 tested, 1% active; in the data active = activation above about 7.8%;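 note: 0% = vehicle wells and 100% = reference activator wells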
ARFGAP1 inhibitor: inhibitors of rat ARFGAP1; Q62848; Arfgap1-stimulated ARF1 GTP hydrolysis, GDP FP detection; inhibition, % at 16.5 µM; 360,000 tested, 0.26% active;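 active = inhibition above a per-plate limit, mean inhibition of low control wells plus 3 SD, cut at about 25% in these data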;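 note: 0% = DMSO wells with enzyme and 100% = wells lacking Arfgap1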
Target sequence (Q62848 1-136 limits assumed): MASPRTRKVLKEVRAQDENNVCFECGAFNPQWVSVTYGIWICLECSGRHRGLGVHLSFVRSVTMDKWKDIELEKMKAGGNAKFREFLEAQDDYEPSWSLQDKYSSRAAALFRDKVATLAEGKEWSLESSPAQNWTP
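Assay system: Rat Arfgap1 GAP domain (His6, aa 1-136), purified enzyme | Buffer or medium: HEPES 25 mM pH 7.5, NaCl 150 mM, MgCl2, DTT | Schedule: GTP hydrolysis reaction 2 h at 25 °C | Signal: FP of antibody-bound GDP Alexa 633 tracer, ex 620/em 688 nm | Measure: Percent inhibition of Arfgap1-stimulated GTP hydrolysis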
esBAF inh: blocks esBAF chromatin remodeling in mouse ES cells. Bmi1-luciferase knock-in reporter, 24 h; 100% = twice the neutral-well signal. reporter increase, % at 12.5 µM. 350,000 tested, 2% active; in the data active = activation above about 40%;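 note: 0% = median of the plate's neutral control wells and 100% = double that signal; a rise in the Bmi1 reporter signal indicates esBAF inhibition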
ASAP1 GAP inh: blocks human ASAP1-stimulated Arf1 GTP hydrolysis; inhibition, % at 16.5 µM; AID 624377; 360,000 tested, 0.19% active; GDP FP detection; Q9ULH1; in the data active = inhibition above about 25%;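 note: 0% = vehicle with enzyme and substrate and 100% = no enzyme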
Target sequence (Q9ULH1 325-724 limits assumed): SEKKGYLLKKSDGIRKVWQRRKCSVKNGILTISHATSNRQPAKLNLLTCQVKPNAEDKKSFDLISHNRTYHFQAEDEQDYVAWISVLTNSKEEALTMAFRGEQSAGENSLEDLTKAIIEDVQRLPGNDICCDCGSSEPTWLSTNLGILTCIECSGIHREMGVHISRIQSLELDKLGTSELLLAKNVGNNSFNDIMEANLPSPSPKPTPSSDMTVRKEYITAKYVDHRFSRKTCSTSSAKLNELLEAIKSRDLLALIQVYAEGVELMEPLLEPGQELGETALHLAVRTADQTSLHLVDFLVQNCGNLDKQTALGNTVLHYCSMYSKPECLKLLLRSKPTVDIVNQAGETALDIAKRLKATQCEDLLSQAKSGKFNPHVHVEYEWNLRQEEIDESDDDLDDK
Active calls of the source: *; / = not tested or not shown.

SMILES	SMARCA2 activ	ARFGAP1 inhibitor	esBAF inh	ASAP1 GAP inh
C[C@@H]1CN([C@@H](C)CO)C(=O)c2cc(NC(=O)Nc3ccccc3)ccc2O[C@@H]1CN(C)C(=O)NC1CCCCC1	/	/	-4	/
O=C(Nc1cc2c(cc1Cl)OCCCO2)c1ccc(F)cc1	7	-2	/	-8
CCN1CCN(C(=O)c2cc(COc3ccc(C(C)=O)cc3OC)on2)CC1	4	1	71*	-16
Cc1cc(/C=C(\C#N)c2nc3ccccc3[nH]2)c(C)n1C	-1	8	/	-19
Cc1cccc(NC(=O)c2ccc(S(=O)(=O)N(C)C)cc2)n1	3	-5	49*	4
O=C(C[C@H]1C[C@H]2c3cc(NC(=O)CC4CC4)ccc3O[C@H]2[C@H](CO)O1)NCc1ccc2c(c1)OCO2	/	/	0	/
COc1ccc(-c2csc(NCc3ccco3)n2)cc1C	/	/	66*	/
CCc1nc2oc3cc(OC)ccc3c(=O)c2c(=O)n1Cc1ccccc1	/	/	8	/
O=C(NC(=S)Nc1nc(-c2ccc(Br)cc2)cs1)c1ccco1	-4	-5	/	7
COc1ccc(-c2csc(NC(=O)c3ccco3)n2)cc1	-5	1	65*	1
C[C@@H]1CN([C@@H](C)CO)C(=O)Cc2cc(NC(=O)CCN3CCOCC3)ccc2O[C@@H]1CN(C)CC1CCCCC1	/	/	1	/
COc1nc(-c2ccccc2)ccc1-c1noc(-c2cccs2)n1	2	11	46*	14
NC(=O)NC[C@@H]1CC[C@@H](Cc2ccc(-c3ccccc3)cc2)O1	/	/	69*	/
COc1ccccc1NC(=O)N[C@H]1CC[C@H](CCn2cc(-c3ccccc3OC)nn2)O[C@@H]1CO	/	/	2	/
Nc1nnnn1/N=C/C(Br)=C/c1ccccc1	-10	10	53*	-4
C[C@H](CO)N1C[C@H](C)[C@@H](CN(C)S(=O)(=O)c2cn(C)cn2)OCCCC[C@H](C)Oc2ccc(NC(=O)Nc3ccc4c(c3)OCO4)cc2C1=O	/	/	44*	/
CO[C@H]1CC[C@H]2CCN(C)C(=O)[C@H](C)[C@@H](OC)CN(C)C(=O)c3cccc(C#N)c3OC[C@H]1O2	/	/	7	/
O=C(Cn1nc(-c2ccccc2)c2ccccc2c1=O)Nc1ccccn1	2	-4	48*	4
O=C(COc1ccccc1)Nc1nc2ccccc2[nH]1	7.8*	4	49*	5
C[C@@H]1CN([C@H](C)CO)C(=O)c2cccc(NS(=O)(=O)c3ccc(Cl)cc3)c2O[C@H]1CN(C)C(=O)Nc1ccccc1	/	/	-4	/
Cc1sc(NC(=S)NC(=O)c2ccco2)c(C(N)=O)c1C	-1	0	49*	-3
Cc1ccc2nc(N(CCCN(C)C)C(=O)c3ccc4ncsc4c3)sc2c1	3	4	52*	-6
Cc1occc1C(=O)Nc1sc2c(c1C(N)=O)CCCCC2	4	7	47*	-10
Cc1[nH]c2ccccc2c1/C=C/c1cc[n+](C)cc1	-1	10	11	2
COc1ccc(-c2ccc(OC)cc2)cc1	-2	-2	54*	-2
SMILES	SMARCA2 activ	ARFGAP1 inhibitor	esBAF inh	ASAP1 GAP inh
COC(=O)C[C@@H]1CC[C@H]2[C@@H](COC[C@H](O)CN2S(=O)(=O)c2ccc(F)cc2)O1	/	/	0	/
CCCCNC(=O)C1CC(c2cccc([N+](=O)[O-])c2)=NO1 (configuration not stated)	6	6	90*	-5
Cc1ccc(C)c2c1CCC(=Cc1ccccc1[N+](=O)[O-])C2=O	-2	-2	/	7
Cn1cnc2cc(NCc3ccccc3Cl)ccc21	4	-1	51*	8
C[C@H](CO)N1C[C@H](C)[C@@H](CN(C)C(=O)NC2CCCCC2)Oc2c(NC(=O)c3nc4ccccc4s3)cccc2C1=O	/	/	0	/
CC(C)Oc1ccccc1C1Nc2ccccc2C(=O)N1c1ccc2c(c1)OCCO2 (configuration not stated)	3	-2	-28	-9
O=c1c2ccccc2nc2c3ccccc3cnn12	5	-2	74*	-2
Cc1ccc(C(=O)Nc2ccc3c(c2)OCO3)o1	3	2	48*	-10
Cc1ccc(S(=O)(=O)N(C)C[C@@H]2Oc3ccc(NS(C)(=O)=O)cc3C(=O)N([C@H](C)CO)C[C@@H]2C)cc1	/	/	-1	/
Cn1c(COc2ccc(F)cc2)nc2ccccc21	4	7	65*	-13
Cc1cccc(/C(N)=N/OC(=O)c2ccncc2)c1	5	5	12	-4
COc1ccc(-c2nnc(SCc3ccccc3F)o2)cc1OC	4	-10	66*	0
COCC(=O)N1[C@H](CO)[C@H]2c3ccccc3N(C(=O)c3cccnc3)C[C@H]21	/	/	-4	/
C[C@@H]1CCCCO[C@H](CN(C)S(=O)(=O)c2cccs2)[C@@H](C)CN([C@H](C)CO)C(=O)c2cc(NS(=O)(=O)c3ccccc3)ccc2O1	/	/	-1	/
Cc1ccc(S(=O)(=O)C2CS(=O)(=O)CC2O)cc1 (configuration not stated)	-1	7	4	2
O=C(Nc1nc2ccsc2c(=O)s1)C1CCC1	2	0	/	-5
CCCCn1cnc2c(SCc3ccccc3)nc(N)nc21	0	-4	50*	-3
Cc1sc(NC(=S)NC(=O)CCc2ccccc2)c(C(N)=O)c1C	3	6	-10	-1
O=C(C[C@H]1C[C@H]2c3cc(NC(=O)C4CCOCC4)ccc3O[C@H]2[C@H](CO)O1)NCC1CC1	/	/	0	/
Nc1c(C(=O)c2ccccc2)oc2ccc(Br)cc12	3	4	72*	-21
C[C@H](CO)N1C[C@H](C)[C@H](CN(C)Cc2ccc3c(c2)OCO3)Oc2c(NC(=O)c3ccc(-c4nccs4)cc3)cccc2C1=O	/	/	-7	/
COc1ccccc1CNC(=O)C[C@H]1CC[C@@H]2[C@H](COC[C@H](O)CN2C(=O)Nc2ccc(Cl)cc2)O1	/	/	43*	/
Cc1ccc(NC(=O)Cc2nc(CSc3nnc(-c4ccc5c(c4)OCO5)o3)cs2)cc1	-1	0	51*	-1
O=C(c1ccc(Br)cc1)c1cn[nH]c1-c1ccccc1O	1	5	10	4
